# Source: PubChem BioAssay
# TDP2 inh: human TDP2 enzyme inhibitors, primary screen, biochemical, epi absorbance, recombinant enzyme | Tyrosyl-DNA phosphodiesterase 2 (Homo sapiens), O95551 | T5PNP hydrolysis, p-nitrophenol absorbance 415 nm | inhibition, % at 12.8 µM | actives 0.34% (n = 370,000) | AID 720702, 2013;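 active = inhibition above the mean of all tested compounds plus 3 SD, set per campaign, cut at about 25% in these data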;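 note: 0% = DMSO with enzyme and 100% = buffer with substrate but no TDP2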
#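 Test system: Human TDP2 enzyme | Reagent: 5 mM T5PNP | Compound dosing: 12.8 µM single point, 1% DMSO | Incubation: Enzyme reaction with compound for 2 h at 37 °C | Technique: p-Nitrophenol epi absorbance | Read-out: % inhibition relative to enzyme-containing and enzyme-free wells | Benchmarks: High control without enzyme, low control DMSO plus TDP2 | Replicates: Singlicate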
# GSTO1 inh: inhibitors of recombinant GSTO1, primary screen, counter-screen for RBBP9 inhibitor project, biochemical, fluorescence polarization; AID 1974, 2009; actives 1.1% (n = 300,000); Glutathione S-transferase omega-1 (Homo sapiens), P78417; inhibition, % at 5.96 µM; activity-based probe fluorescence polarization;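 active = inhibition above the campaign mean inhibition plus 3 SD, cut at about 35% in these data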;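 note: 0% = GSTO1-1 with DMSO and 100% = wells lacking GSTO1-1 enzyme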
# PAD4 inh: human PAD4 inhibitors, primary screen, biochemical, fluorescence polarization, 1536-well format; AID 485272, 2010; Protein-arginine deiminase type-4 (Homo sapiens), Q9UM07; actives 0.41% (n = 330,000); recombinant PAD4, RCA probe fluorescence polarization; inhibition, % at 6.36 µM;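 active = percent inhibition above a cutoff equal to the mean of all tested compounds plus 3 SD, cut at about 15% in these data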;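 note: 0% = PAD4 with RCA probe and DMSO and 100% = probe without PAD4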
# Apaf-1 inh: inhibitors of human Apaf-1 apoptosome, primary screen, biochemical, DEVD-Rh110 fluorescence, uHTS; actives 0.71% (n = 330,000); reconstituted apoptosome caspase-3 activity; Apoptotic protease-activating factor 1 (Homo sapiens), O14727; inhibition, % at 20 µM; active = inhibition of at least 40% at 20 µM;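 note: plate controls were DMSO wells for no effect and DEVD-CHO caspase inhibitor wells for full effect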
# Target sequence (O14727 whole entry, looked up): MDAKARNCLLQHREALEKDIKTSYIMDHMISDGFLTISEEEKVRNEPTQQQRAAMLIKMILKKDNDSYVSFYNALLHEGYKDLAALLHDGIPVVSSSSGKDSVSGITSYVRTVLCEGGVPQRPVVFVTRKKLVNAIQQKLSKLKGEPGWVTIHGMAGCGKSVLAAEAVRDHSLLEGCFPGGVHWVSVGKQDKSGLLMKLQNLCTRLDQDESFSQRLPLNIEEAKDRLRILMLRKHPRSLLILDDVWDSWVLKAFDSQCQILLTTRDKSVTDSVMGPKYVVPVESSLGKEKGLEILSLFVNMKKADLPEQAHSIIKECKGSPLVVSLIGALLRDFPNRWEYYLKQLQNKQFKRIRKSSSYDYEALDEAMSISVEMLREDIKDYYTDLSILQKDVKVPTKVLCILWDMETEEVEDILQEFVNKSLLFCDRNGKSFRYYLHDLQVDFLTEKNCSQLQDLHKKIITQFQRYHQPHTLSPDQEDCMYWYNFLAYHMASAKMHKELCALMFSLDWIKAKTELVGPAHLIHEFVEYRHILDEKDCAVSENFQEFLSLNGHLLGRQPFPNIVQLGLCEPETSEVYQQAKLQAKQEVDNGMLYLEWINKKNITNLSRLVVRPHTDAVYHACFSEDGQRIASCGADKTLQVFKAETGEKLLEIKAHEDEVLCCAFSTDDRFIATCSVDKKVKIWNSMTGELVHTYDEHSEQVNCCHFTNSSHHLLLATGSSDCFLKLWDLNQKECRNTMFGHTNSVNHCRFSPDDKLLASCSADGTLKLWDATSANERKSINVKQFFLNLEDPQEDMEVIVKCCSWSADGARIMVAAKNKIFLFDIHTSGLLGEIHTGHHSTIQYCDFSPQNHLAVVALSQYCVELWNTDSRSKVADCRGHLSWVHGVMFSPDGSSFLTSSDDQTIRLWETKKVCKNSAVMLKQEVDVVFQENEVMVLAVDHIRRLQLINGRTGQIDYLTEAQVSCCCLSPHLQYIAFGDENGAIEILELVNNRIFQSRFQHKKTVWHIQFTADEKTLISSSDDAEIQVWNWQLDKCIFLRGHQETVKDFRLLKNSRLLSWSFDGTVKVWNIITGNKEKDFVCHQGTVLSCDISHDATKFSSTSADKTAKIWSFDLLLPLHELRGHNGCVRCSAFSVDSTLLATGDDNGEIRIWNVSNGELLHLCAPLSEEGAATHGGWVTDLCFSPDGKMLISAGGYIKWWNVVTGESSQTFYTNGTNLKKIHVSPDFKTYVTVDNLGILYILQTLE
#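 Material: reconstituted apoptosome with Apaf-1, cytochrome c, caspase-9, procaspase-3, dATP / Buffer or medium: pH 7.5 Hepes buffer with CHAPS, BSA, DTT / Also added: cytochrome c with DEVD-Rh110 / Schedule: compound with Apaf-1, dATP, procaspase-3 30 min, then 50 min reaction, room temperature / Technique: rhodamine 110 fluorescence at Ex 480/Em 540 nm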
# PRMT1 FP inh: PRMT1 methyltransferase inhibitors, primary screen, biochemical, fluorescence polarization. Protein arginine N-methyltransferase 1 (Homo sapiens), Q99873. inhibition, % at 2.79 µM. actives 1.3% (n = 370,000). recombinant PRMT1, activity-based probe fluorescence polarization. AID 652257, 2013;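 active = inhibition above about 21% made by adding two undisclosed values, limit read from the data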
# PRMT1 confirm: PRMT1 methyltransferase inhibitors, confirmation, biochemical, fluorescence polarization, triplicate | shares compounds with PRMT1 FP inh | actives 42% (n = 3,300) | AID 687036, 2013 | recombinant His-PRMT1, activity-based probe fluorescence polarization | inhibition, % at 2.79 µM;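 active = mean inhibition across replicates above the hit cutoff derived for the earlier primary screen, cut at about 22% in these data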
# * = called active by the depositor; · = no result given. Most compounds without a hit are left out; they make up all but 2.6% or so of the library.
SMILES,TDP2 inh,GSTO1 inh,PAD4 inh,Apaf-1 inh,PRMT1 FP inh,PRMT1 confirm
NS(=O)(=O)c1ccc(CCNC(=O)c2ccc[nH]c2=S)cc1,7,4,-2,-5,39*,6
CCN(Cc1cc2ccccc2[nH]c1=O)C(=O)C1CCCCC1,-12,0,2,17,1,·
COc1ccc2c(c1)c1nc3ccccc3nc1n2Cc1ccc(OC(C)C)c(OC)c1,-8,3,-3,1,-1,·
COc1cc2ccccc2ccc1=NO,8,·,·,·,-4,·
O=C(CCc1ccccc1)OCC(=O)c1ccc([N+](=O)[O-])cc1,2,-2,-6,-16,6,·
O=C(NC1CCCC1)C(C1CC1)n1c(-c2ccncc2)nc2ccccc21 (centres undefined),5,·,·,·,-4,·
CCOC(=O)C1Nc2ccc(Br)cc2C2C=CCC12 (centres undefined),-6,16,-13,16,30*,26*
COc1ccc(OC)c2cc3ccccc3cc12,4,·,·,·,29*,70*
NS(=O)(=O)c1cccc(NC(=O)CSc2ncnc3ccccc23)c1,-14,-8,9,-12,37*,14
COC(=O)[C@H](C(C)C)N(CCc1cn(Cc2ccc(C)cc2)nn1)S(=O)(=O)c1ccccc1Br,-7,·,·,·,-4,·
COC(=O)C1=CC[C@@H](NC(=O)OC(C)(C)C)[C@H](O)[C@H]1O[Si](C)(C)C(C)(C)C,0,·,·,·,0,·
Cc1ccc2c(C)c(C(=O)N(C)C(C)c3ccon3)oc2c1C (centres undefined),-5,-2,2,8,1,·
COc1cccc(=O)c2c(C)n(-c3ccc(C(=O)O)cc3)c(C)c12,19,30,3,7,8,·
Cc1ccc2c(c1)[C@H]1[C@H](CO2)[C@H](c2ccccc2)[C@]2(C)C(=O)N(Cc3ccc(F)cc3)CC(=O)N12,1,·,3,25,38*,11
O=C1NC(=O)C2(N1)C(=O)c1cccc3cccc2c13 (centres undefined),10,·,·,·,139*,72*
O=C(N/N=C/c1ccc(Cl)cc1Cl)c1ccc(-n2cnnn2)cc1,-13,·,0,-17,-1,·
Oc1cc(O)c(CN2CCOCC2)cc1CN1CCOCC1,0,·,·,·,29*,0
COC(=O)[C@]12C[C@H](CC(=O)N3CCSCC3)C(=O)N(Cc3ccc(Cl)cc3Cl)C1=C[C@H](C1CCCC1)O[C@@H]2C,1,·,·,·,0,·
COc1ccc(NC(=O)CC2SC(=O)NC2=O)cc1 (centres undefined),0,2,7,0,53*,66*
COc1ccc(N2C(=O)c3ccccc3NC(=O)C2C(=O)Nc2ccc(N3CCOCC3)cc2)cc1 (centres undefined),5,·,·,·,0,·
Cc1ccc(CN(Cc2cc3cc4c(cc3[nH]c2=O)OCCO4)Cc2nnnn2Cc2ccco2)cc1,-10,-2,-12,6,43*,13
CC(C)(CCC(=S)N1CCOCC1)c1ccccc1,7,·,·,·,4,·
Cc1c(C)c2cc(Cl)c(O)c(CN(C)C)c2oc1=O,-16,0,-2,10,3,·
O=C1CN(CC(=O)Nc2cccc(Cl)c2Cl)c2ccccc2N1,-3,5,-5,-13,52*,76*
O=C(COc1ccccc1)Nc1nc(-c2ccncc2)cs1,-13,1,3,-14,35*,34*
SMILES,TDP2 inh,GSTO1 inh,PAD4 inh,Apaf-1 inh,PRMT1 FP inh,PRMT1 confirm
COc1cccc(NS(=O)(=O)c2ccc3c(c2)C2C=CCC2C(c2ccc(C(=O)O)cc2)N3)c1 (centres undefined),16,2,-9,·,42*,30*
CCOc1ccccc1NC(=O)C(OC(=O)c1cnccn1)c1ccccc1 (centres undefined),4,4,1,3,-3,·
CCCCC(=O)OCC(=O)C1(O)Cc2c(O)c3c(c(O)c2C(OC2CC(NC(=O)C(F)(F)F)C(O)C(C)O2)C1)C(=O)c1c(OC)cccc1C3=O (centres undefined),-9,·,·,·,25*,15
CCCCCCNC(=O)c1cc(-c2ccco2)nc2ccccc12,-5,3,-12,23,42*,19
Cc1ccc(C)c2[nH]c(=O)c(CCNC(=O)CCc3ccccc3)cc12,-4,-3,0,-2,0,·
COc1ccc(N(C(=O)C(C)C)S(=O)(=O)c2cccs2)cc1,6,0,-5,-5,0,·
CN(CCC#N)c1ccc(/C=C(\C#N)c2ccccn2)cc1,-22,-13,-2,3,194*,0
Cc1ccc(/C=N/n2c(COc3ccccc3)n[nH]c2=S)s1,-11,-2,1,6,27*,4
Cc1ccc(S(=O)(=O)Oc2ccc(/C=N/N=C3/NC(=O)C(CC(=O)O)S3)cc2)cc1 (centres undefined),7,·,·,7,-4,·
COc1ccc(C(=O)NN2C(=O)C3C4C=CC(O4)C3C2=O)cc1 (centres undefined),6,-3,-4,2,49*,11
Oc1ccccc1/C=N/c1c(-c2ccco2)nc2ccccn12,6,4,-1,9,27*,6
CC(=O)NCCN=Cc1sc2ccccc2c1O,6,-2,4,6,40*,30*
CCCCc1ccc2nc(NC(=O)c3ccco3)sc2c1,-8,·,·,·,-3,·
COc1ccc(CCNC2CC(=O)N(CCc3ccccc3)C2=O)cc1 (centres undefined),-8,5,1,-14,45*,-1
O=c1[nH][nH]cc1C=Nc1ccccc1O,4,31,-3,-4,-1,·
Cc1cc(C)cc(NC(=S)Nc2cccc3ccccc23)c1,-1,-1,-3,32,3,·
O=C(CSC1=NCCS1)NC(NC(=O)CSC1=NCCS1)c1ccccc1,1,-27,-2,-3,26*,11
COc1ccc(C(=O)Nc2ccccc2C(=O)NCCN2CCOCC2)cc1OC,12,-2,2,-17,25*,-2
O=C(CSC1=Nc2ccccc2C2CC=NN12)NCc1ccco1 (centres undefined),-12,·,0,5,3,·
O=C(COC(=O)c1ccc2ncsc2c1)Nc1cccc(Cl)c1,-14,·,12,0,33*,2
O=C(C1=C(O)C(=O)N(CCc2ccccc2)C1c1ccncc1)c1cc2ccccc2o1 (centres undefined),1,5,-6,7,1,·
Cc1ccc(C(=O)N(Cc2nnc(-c3ccccc3Cl)o2)C2CC2)o1,1,·,·,·,-5,·
COC(=O)[C@@]1(Cc2ccc(OC)cc2)[C@H]2c3cc(C(=O)N4CCCC4)n(Cc4ccc(C)o4)c3C[C@H]2CN1C(=O)c1ccccc1,-13,·,·,·,39*,3
NC(=O)c1ccccc1NCC(=O)c1ccc(F)cc1,-14,-2,-6,-2,34*,3
